Assay results reported in ChEMBL document CHEMBL1127079, “Substituted chromenes as potent, orally active 5-lipoxygenase inhibitors” (J Med Chem, 1993).

Legend:
[1] = system: Arachidonate 5-lipoxygenase (Canis lupus familiaris); experiment: Ex vivo inhibition of LTB-4 determined by measurement of A-23187-stimulated LTB-4 production in dog blood at 10 mg/kg po; settings: target entry is the homologue from another species
[2] = Duration of action where maximum inhibition of LTB4 formation is achieved at 10 mg/kg po; format: functional, organism-based; parameters: dose 10 mg/kg; settings: Canis lupus familiaris
Method in brief: (§1)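 Beagle dogs (8–15 kg, fasted 16–18 h, water allowed) dosed by oral intubation as suspension in 3% cornstarch/0.33% Tween 80/5% PEG 400 in water, 5 mL/kg. Jugular blood at -1, 0, 0.25, 0.5, 1, 3, 6, 9, 24 h; 1-mL aliquots stimulated 15 min at 37 °C with A23187 100 μM plus fMLP 10 μM (final); plasma LTB4 by RIA. DA read graphically: time from maximum inhibition to 50% of maximum.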

[3] = system: Arachidonate 5-lipoxygenase (Canis lupus familiaris); experiment: Ex vivo inhibition of LTB-4 determined by measurement of A-23187-stimulated LTB-4 production in dog blood at 3 mg/kg po; settings: target entry is the homologue from another species
[4] = Duration of action where maximum inhibition of LTB4 formation is achieved at 3 mg/kg po; format: functional, organism-based; parameters: dose 3 mg/kg; settings: Canis lupus familiaris
Method in brief: as §1

[5] = Duration of action where maximum inhibition of LTB4 formation is achieved at 1 mg/kg iv; format: functional, organism-based; parameters: dose 1 mg/kg; settings: Canis lupus familiaris
Method in brief: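 Beagle dogs (8–15 kg, fasted) given iv bolus in forearm in DMA/PEG 400 (25:75), 0.1 mL/kg. Blood at -1, 0, 0.08, 0.25, 0.5, 1, 3, 6, 9, 24 h; aliquots stimulated with A23187 100 μM + fMLP 10 μM final, 15 min, 37 °C; plasma LTB4 by RIA. DA taken graphically from maximum inhibition to 50%-of-maximum level.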

[6] = target: T1, Polyunsaturated fatty acid 5-lipoxygenase (Homo sapiens) (UniProt P09917); experiment: Ex vivo inhibition of LTB-4 determined by measurement of A-23187-stimulated LTB-4 production in dog blood at 1 mg/kg iv; format: functional, organism-based; parameters: dose 1 mg/kg
T1 sequence (whole entry): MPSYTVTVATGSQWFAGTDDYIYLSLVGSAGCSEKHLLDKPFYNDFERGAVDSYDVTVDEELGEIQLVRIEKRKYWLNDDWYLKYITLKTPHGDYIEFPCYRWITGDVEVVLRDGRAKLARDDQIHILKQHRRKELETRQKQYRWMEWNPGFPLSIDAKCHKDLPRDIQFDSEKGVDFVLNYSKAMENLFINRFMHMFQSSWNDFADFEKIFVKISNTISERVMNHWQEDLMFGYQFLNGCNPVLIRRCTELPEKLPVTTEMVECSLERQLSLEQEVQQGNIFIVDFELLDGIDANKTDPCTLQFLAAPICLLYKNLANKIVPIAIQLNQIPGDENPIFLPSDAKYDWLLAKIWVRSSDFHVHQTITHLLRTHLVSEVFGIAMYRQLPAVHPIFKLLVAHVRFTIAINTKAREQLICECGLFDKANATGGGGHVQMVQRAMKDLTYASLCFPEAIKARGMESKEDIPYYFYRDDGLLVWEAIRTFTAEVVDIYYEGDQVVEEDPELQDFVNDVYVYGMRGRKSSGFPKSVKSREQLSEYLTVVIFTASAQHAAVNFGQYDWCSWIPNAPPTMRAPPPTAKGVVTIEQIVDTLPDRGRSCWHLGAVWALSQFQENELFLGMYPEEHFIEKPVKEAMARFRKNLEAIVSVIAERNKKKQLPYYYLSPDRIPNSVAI
Method in brief: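 Beagles (8–15 kg, fasted 16–18 h) given iv forearm bolus in DMA/PEG 400 (25:75), 0.1 mL/kg. Jugular blood (serine/heparin) sampled -1 to 24 h; 1-mL aliquots stimulated with A23187 100 μM + fMLP 10 μM final for 15 min at 37 °C, one aliquot unstimulated. Plasma LTB4 by RIA; inhibition versus mean of -1 and 0 h predose values.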

[7] = Duration of action where maximum inhibition of LTB4 formation is achieved at 1 mg/kg po; format: functional, organism-based; parameters: dose 1 mg/kg; settings: Canis lupus familiaris
Method in brief: as §1

[8] = target: T1, Polyunsaturated fatty acid 5-lipoxygenase (Homo sapiens); experiment: Ex vivo inhibition of LTB4 production by measurement of A-23187-stimulated LTB-4 production in dog blood at 1 mg/kg po.; format: functional, organism-based; parameters: dose 1 mg/kg; settings: Canis lupus familiaris, target entry is the homologue from another species
Method in brief: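 Fasted beagles (8–15 kg) dosed orally by intubation, suspension in 3% cornstarch with 0.33% Tween 80 and 5% PEG 400, 5 mL/kg. Blood at -1, 0, 0.25–24 h stimulated ex vivo with A23187 100 μM + fMLP 10 μM final, 15 min, 37 °C; plasma LTB4 by RIA; percent inhibition relative to mean predose (-1, 0 h) values.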

[9] = target: T2, Polyunsaturated fatty acid lipoxygenase ALOX12 (Homo sapiens, UniProt P18054); experiment: Inhibitory concentration against human platelet 12-lipoxygenase; format: functional
T2 sequence (P18054 whole entry): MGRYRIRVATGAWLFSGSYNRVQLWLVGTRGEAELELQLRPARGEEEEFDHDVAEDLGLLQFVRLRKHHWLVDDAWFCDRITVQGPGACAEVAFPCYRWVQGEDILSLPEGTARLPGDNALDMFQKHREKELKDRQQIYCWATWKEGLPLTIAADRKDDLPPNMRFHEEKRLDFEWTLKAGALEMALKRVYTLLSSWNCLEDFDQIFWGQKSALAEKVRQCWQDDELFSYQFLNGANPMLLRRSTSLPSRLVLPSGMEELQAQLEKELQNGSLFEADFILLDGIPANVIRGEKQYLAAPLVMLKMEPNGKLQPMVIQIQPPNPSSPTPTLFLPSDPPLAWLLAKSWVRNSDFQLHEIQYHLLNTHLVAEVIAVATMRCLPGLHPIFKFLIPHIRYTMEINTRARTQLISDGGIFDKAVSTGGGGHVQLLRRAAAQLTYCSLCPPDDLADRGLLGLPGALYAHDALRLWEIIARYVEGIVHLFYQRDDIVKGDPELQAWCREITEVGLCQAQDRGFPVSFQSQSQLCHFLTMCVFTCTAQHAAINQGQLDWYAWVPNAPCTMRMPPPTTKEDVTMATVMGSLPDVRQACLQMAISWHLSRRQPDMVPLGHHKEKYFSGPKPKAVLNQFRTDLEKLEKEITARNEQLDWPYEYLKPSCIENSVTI
Method in brief: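 Cytoplasmic fraction of lysed human platelets, diluted to give 50% AA conversion, preincubated with inhibitor 5 min at 37 °C in 0.1 M Tris-HCl pH 8.0 with 1 mM glutathione and 10 μM indomethacin. 1-[14C]AA added, 15 min at 37 °C; 12-HETE separated by TLC and counted.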

[10] = Duration of action is where maximum inhibition of LTB4 formation is achieved at 1 mg/kg po; format: functional, organism-based; parameters: dose 1 mg/kg; settings: Canis lupus familiaris
Method in brief: as §1

[11] = target: T3, Prostaglandin G/H synthase (cyclooxygenase) (Ovis aries, UniProt P05979+P79208); experiment: Inhibitory concentration against sheep seminal vesicle Prostaglandin G/H synthase; format: functional, tissue-based
T3 sequence (P05979 whole entry): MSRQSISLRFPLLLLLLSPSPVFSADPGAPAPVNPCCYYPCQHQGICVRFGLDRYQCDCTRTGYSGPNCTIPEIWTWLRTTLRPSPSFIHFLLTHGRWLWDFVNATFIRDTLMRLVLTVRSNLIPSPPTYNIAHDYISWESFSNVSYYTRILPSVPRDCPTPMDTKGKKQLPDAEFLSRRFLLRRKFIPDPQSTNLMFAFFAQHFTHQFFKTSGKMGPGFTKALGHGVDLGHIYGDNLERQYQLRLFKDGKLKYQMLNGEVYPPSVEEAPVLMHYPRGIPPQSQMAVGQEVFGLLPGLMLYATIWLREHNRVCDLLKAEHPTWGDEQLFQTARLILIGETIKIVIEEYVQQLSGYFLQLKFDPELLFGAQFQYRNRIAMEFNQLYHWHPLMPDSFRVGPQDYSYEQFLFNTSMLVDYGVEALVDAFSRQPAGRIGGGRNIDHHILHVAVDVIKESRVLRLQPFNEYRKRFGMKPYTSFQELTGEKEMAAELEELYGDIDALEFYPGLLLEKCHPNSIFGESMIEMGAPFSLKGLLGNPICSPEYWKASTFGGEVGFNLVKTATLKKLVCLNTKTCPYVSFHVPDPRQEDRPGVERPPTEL
T3 sequence (P79208 whole entry): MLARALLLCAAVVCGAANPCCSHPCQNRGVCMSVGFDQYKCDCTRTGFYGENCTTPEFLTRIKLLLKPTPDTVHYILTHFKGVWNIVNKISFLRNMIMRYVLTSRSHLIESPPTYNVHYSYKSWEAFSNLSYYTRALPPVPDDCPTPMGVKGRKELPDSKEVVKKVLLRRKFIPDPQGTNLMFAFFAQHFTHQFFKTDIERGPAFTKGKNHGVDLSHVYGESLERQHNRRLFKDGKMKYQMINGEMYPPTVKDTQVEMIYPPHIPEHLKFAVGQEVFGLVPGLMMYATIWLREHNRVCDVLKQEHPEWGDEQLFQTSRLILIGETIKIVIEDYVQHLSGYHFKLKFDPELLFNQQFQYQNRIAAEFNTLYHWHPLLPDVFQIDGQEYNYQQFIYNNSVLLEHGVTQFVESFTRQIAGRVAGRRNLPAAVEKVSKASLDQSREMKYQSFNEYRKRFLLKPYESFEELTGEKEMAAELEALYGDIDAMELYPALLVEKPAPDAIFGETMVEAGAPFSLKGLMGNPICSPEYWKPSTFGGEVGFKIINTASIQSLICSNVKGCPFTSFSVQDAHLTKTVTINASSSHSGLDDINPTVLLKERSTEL
Method in brief: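 Lyophilized sheep seminal vesicle microsomes as cyclooxygenase source; conversion of [14C]AA to PGE2 with compounds over a wide concentration range in 0.1 M Tris-HCl pH 8.4 (or 1% ethanol). PGs extracted into ethyl acetate, separated by TLC, PGE2 zones counted by scintillation.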

With NC(=O)N(O)CC1=Cc2cc(Br)ccc2OC1 the inhibition [1] was > 95% and the Duration [2] was 3.8 h.

CCCCCCOc1ccc2c(c1)C=C(CN(O)C(N)=O)CO2 gave an inhibition [3] of 60% and a Duration [4] of 2.2 h.

With NC(=O)N(O)CC1=Cc2cc(OCc3ccc(C(F)(F)F)cc3)ccc2OC1 the inhibition [1] was > 95%, the Duration [2] was > 6 h and the Duration [5] was 3 h. It also gave an inhibition [6] of 82%.

In the case of CNC(=O)N(O)CC1=Cc2cc(Oc3ccccc3)ccc2OC1, the Duration [7] is reported as 11 h, the Duration [5] is reported as 8.4 h and the inhibition [6] is reported as > 95%. The inhibition [8] was > 95%.

For CCNC(=O)N(O)CC1=Cc2cc(Oc3ccccc3)ccc2OC1, the Duration [7] was 3.8 h, the Duration [5] was 5.1 h and the inhibition [6] was > 95%. The inhibition [8] was 60%.

For NC(=O)N(O)CC1=Cc2cc(Oc3ccccc3)ccc2OC1, the Duration [4] was 35 h, the inhibition [6] was > 95% and the inhibition [8] was > 95%. For the same molecule, the IC50 [9] was 640 nM and the Duration [10] was 14 h.

With CC1Oc2ccc(Oc3ccccc3)cc2C=C1CN(O)C(N)=O (stereo not drawn) the Duration [7] was 9 h, the Duration [5] was 5 h and the inhibition [6] was > 95%. The inhibition [8] was > 95%.

Molecule CC(c1cc2ccccc2s1)N(O)C(N)=O (stereo not drawn) [ZILEUTON] has an IC50 [9] of 55000 nM.

In the case of NC(=O)N(O)CC1COc2ccc(Oc3ccccc3)cc2C1 (stereo not drawn), the Duration [7] is reported as 4.8 h, the Duration [5] is reported as 7.4 h and the inhibition [6] is reported as > 95%. The inhibition [8] was > 95%.

For COc1ccc2c(c1)C=C(CN(O)C(N)=O)CO2, the Duration [2] was > 6 h and the Duration [5] was 1.2 h.

Work on CC1(C)Oc2ccc(Oc3ccccc3)cc2C=C1CN(O)C(N)=O yielded a Duration [7] of 2.6 h and an inhibition [8] of 65%.

CC1Oc2ccc(OCc3ccccc3)cc2C=C1CN(O)C(N)=O (stereo not drawn) gave a Duration [7] of 2.8 h and an inhibition [8] of 91%.

For NC(=O)N(O)CC1=Cc2cc(OCc3ccccc3)ccc2OC1, the inhibition [3] was > 95%, the inhibition [1] was > 95% and the Duration [2] was > 6 h. For the same molecule, the Duration [5] was 19 h, the inhibition [6] was > 95% and the inhibition [8] was 59%. For the same molecule, the Duration [10] was 5 h.

In the case of NC(=O)N(O)CC1=Cc2cc(Oc3ccc(F)cc3)ccc2OC1, the inhibition [6] is reported as > 95%, the inhibition [8] is reported as > 95% and the Duration [10] is reported as 13 h.

For CNC(=O)N(O)CC1=Cc2cc(Oc3ccc(F)cc3)ccc2OC1, the Duration [5] was 20 h, the Duration [4] was 42 h and the IC50 [11] was > 100 µM. For the same molecule, the inhibition [6] was > 95%, the inhibition [8] was > 95% and the IC50 [9] was 410 nM. For the same molecule, the Duration [10] was 15 h.

For NC(=O)N(O)CC1=Cc2cc(-c3ccccc3)ccc2OC1, the Duration [7] was 1 h and the inhibition [8] was 60%.

With NC(=O)N(O)CC1=Cc2cc(OCCCc3ccccc3)ccc2OC1 the inhibition [3] was > 95%, the Duration [7] was 4 h and the Duration [4] was > 6 h. For the same molecule, the inhibition [8] was > 90%.

With C=CCNC(=O)N(O)CC1=Cc2cc(Oc3ccccc3)ccc2OC1 the inhibition [8] was 80% and the Duration [10] was 4.2 h.

In the case of CCCNC(=O)N(O)CC1=Cc2cc(Oc3ccccc3)ccc2OC1, the Duration [5] is reported as 8.1 h and the inhibition [6] is reported as > 95%.
